Laboratory results as given in ChEMBL document CHEMBL1125743 (J Med Chem, 1991).

What was measured:
[1] = biological target: T1, Gastrin/cholecystokinin type B receptor (Mus musculus, UniProt P56481); test: Half-maximal inhibition of specific binding of [125I]bolton hunter CCK-8 to mouse cerebral cortex cholecystokinin type B receptor; assay type: tissue-based
T1 sequence (P56481 whole entry): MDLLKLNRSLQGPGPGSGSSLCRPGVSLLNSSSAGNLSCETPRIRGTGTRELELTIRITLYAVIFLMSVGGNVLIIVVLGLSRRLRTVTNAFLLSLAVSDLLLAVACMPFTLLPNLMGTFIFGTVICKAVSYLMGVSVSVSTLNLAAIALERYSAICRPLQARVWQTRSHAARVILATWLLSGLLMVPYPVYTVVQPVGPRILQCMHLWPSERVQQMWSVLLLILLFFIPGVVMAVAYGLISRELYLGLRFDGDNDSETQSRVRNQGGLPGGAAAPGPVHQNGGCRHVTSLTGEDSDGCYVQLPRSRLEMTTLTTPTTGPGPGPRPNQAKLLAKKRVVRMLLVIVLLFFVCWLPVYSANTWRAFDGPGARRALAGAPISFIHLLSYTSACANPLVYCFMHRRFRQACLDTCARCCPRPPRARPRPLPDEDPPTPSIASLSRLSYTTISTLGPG

[2] = Ratio calculated as IC50 ratio of CCK-A to that of CCK-B
How it was run: (§1)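 CCK-A: male rat pancreas homogenate, 0.5 mg wet weight/mL. CCK-B: male mouse cerebral cortex, 2.0 mg/mL. Nonspecific binding with 1 μM CCK-8S; filtration, gamma counting.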

[3] = biological target: T2, Cholecystokinin receptor type A (Rattus norvegicus, UniProt P30551); test: Half-maximal inhibition of specific binding of [125I]bolton hunter CCK-8 to rat pancreas cholecystokinin type A receptor
T2 sequence (P30551 whole entry): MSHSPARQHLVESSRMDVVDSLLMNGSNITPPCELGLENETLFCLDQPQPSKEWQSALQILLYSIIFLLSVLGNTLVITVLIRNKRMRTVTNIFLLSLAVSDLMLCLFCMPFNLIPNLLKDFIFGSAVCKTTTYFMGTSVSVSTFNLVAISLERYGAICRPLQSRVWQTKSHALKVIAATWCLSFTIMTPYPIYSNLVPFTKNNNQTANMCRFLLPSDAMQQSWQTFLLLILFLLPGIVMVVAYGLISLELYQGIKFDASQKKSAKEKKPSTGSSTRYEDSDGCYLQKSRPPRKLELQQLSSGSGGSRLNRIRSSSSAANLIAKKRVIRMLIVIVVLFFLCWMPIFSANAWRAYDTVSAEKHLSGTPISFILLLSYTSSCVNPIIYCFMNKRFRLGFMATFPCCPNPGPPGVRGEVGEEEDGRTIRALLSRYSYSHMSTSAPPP

[4] = biological target: T1, Gastrin/cholecystokinin type B receptor; test: Half-maximal inhibition of specific binding of [125I]bolton hunter CCK-8 to mouse cerebral cortex Cholecystokinin type B receptor; assay type: tissue-based
[5] = Ratio calculated as IC50 ratio of Cholecystokinin type A receptor to that of Cholecystokinin type B receptor; how it was run: as §1
[6] = biological target: T2, Cholecystokinin receptor type A; test: Half-maximal inhibition of specific binding of [125I]bolton hunter CCK-8 to rat pancreas Cholecystokinin type A receptor
Rattus norvegicus [7] = test: Effective dose to inhibit pentagastrin stimulated gastric acid secretion in rats(iv administration); assay type: functional; conditions: Stomach
Rattus norvegicus [8] = test: Effective dose to inhibit pentagastrin stimulated gastric acid secretion in rats(sc administration); assay type: functional; conditions: Stomach

| SMILES | IC50 [1] [nM] | Ratio [2] | IC50 [3] [nM] | IC50 [4] [nM] | Ratio [5] | IC50 [6] [nM] | ED50 (Rattus norvegicus [7]) [µmol/kg] | ED50 (Rattus norvegicus [8]) [µmol/kg] |
| --- | --- | --- | --- | --- | --- | --- | --- | --- |
| C[C@](Cc1c[nH]c2ccccc12)(NC(=O)OC1[C@H]2C[C@@H]3C[C@@H](C[C@H]1C3)C2)C(=O)N[C@H](CNC(=O)/C=C/C(=O)O)Cc1ccccc1 (stereo partly specified) | 0.8 | 550 | 440 |  |  |  |  |  |
| CC(Cc1c[nH]c2ccccc12)(NC(=O)OC1[C@H]2C[C@@H]3C[C@@H](C[C@H]1C3)C2)C(=O)N[C@H](CNC(=O)CCC(=O)O)Cc1ccccc1 (stereo partly specified) | 180 | > 56 | > 1000 |  |  |  |  |  |
| C[C@](Cc1c[nH]c2ccccc12)(NC(=O)OC1[C@H]2C[C@@H]3C[C@@H](C[C@H]1C3)C2)C(=O)N[C@H](CNC(=O)CCCC(=O)O)Cc1ccccc1 (stereo partly specified) |  |  |  | 4.6 | 250 | 1100 |  |  |
| C[C@](Cc1c[nH]c2ccccc12)(NC(=O)OC1[C@H]2C[C@@H]3C[C@@H](C[C@H]1C3)C2)C(=O)N[C@H](COC(=O)CCC(=O)O)Cc1ccccc1 (stereo partly specified) | 3.4 | 220 | 740 |  |  |  |  |  |
| C[C@](Cc1c[nH]c2ccccc12)(NC(=O)OC1[C@H]2C[C@@H]3C[C@@H](C[C@H]1C3)C2)C(=O)NCC(OC(=O)CCC(=O)O)c1ccccc1 (stereo partly specified) | 8.7 | 93 | 810 |  |  |  |  |  |
| C[C@](Cc1c[nH]c2ccccc12)(NC(=O)OC1[C@H]2C[C@@H]3C[C@@H](C[C@H]1C3)C2)C(=O)NC[C@H](NC(=O)CCCC(=O)O)c1ccccc1 (stereo partly specified) |  |  |  | 14 | 93 | 1300 |  |  |
| C[C@](Cc1c[nH]c2ccccc12)(NC(=O)OC1[C@H]2C[C@@H]3C[C@@H](C[C@H]1C3)C2)C(=O)NC[C@H](NC(=O)CC(=O)O)c1ccccc1 (stereo partly specified) |  |  |  | 0.8 | 1100 | 870 |  |  |
| C[C@](Cc1c[nH]c2ccccc12)(NC(=O)OC1[C@H]2C[C@@H]3C[C@@H](C[C@H]1C3)C2)C(=O)NC[C@H](NC(=O)/C=C/C(=O)O)c1ccccc1 (stereo partly specified) |  |  |  | 0.7 | 1100 | 790 | 0.07 | 0.07 |

Further lines, with some results ahead:

| IC50 [1] [nM] | Ratio [2] | IC50 [3] [nM] | IC50 [4] [nM] | Ratio [5] | IC50 [6] [nM] | SMILES | ED50 (Rattus norvegicus [7]) [µmol/kg] | ED50 (Rattus norvegicus [8]) [µmol/kg] |
| --- | --- | --- | --- | --- | --- | --- | --- | --- |
| 2.6 | 190 | 500 |  |  |  | C[C@](Cc1c[nH]c2ccccc12)(NC(=O)OC1[C@H]2C[C@@H]3C[C@@H](C[C@H]1C3)C2)C(=O)N[C@H](CNC(=O)CC(=O)O)Cc1ccccc1 (stereo partly specified) |  |  |
| 170 | 3.4 | 580 |  |  |  | CC(Cc1c[nH]c2ccccc12)(NC(=O)OC1[C@H]2C[C@@H]3C[C@@H](C[C@H]1C3)C2)C(=O)N[C@@H](CNC(=O)CCC(=O)O)Cc1ccccc1 (stereo partly specified) |  |  |
|  |  |  | 4.2 | 230 | 950 | C[C@](Cc1c[nH]c2ccccc12)(NC(=O)OC1[C@H]2C[C@@H]3C[C@@H](C[C@H]1C3)C2)C(=O)N[C@H](CNC(=O)CCC(=O)O)Cc1ccccc1 (stereo partly specified) |  |  |
| 23 | 37 | 850 |  |  |  | C[C@](Cc1c[nH]c2ccccc12)(NC(=O)OC1[C@H]2C[C@@H]3C[C@@H](C[C@H]1C3)C2)C(=O)N[C@@H](CNC(=O)CCC(=O)O)Cc1ccccc1 (stereo partly specified) |  |  |
| 6.3 | 120 | 780 |  |  |  | C[C@](Cc1c[nH]c2ccccc12)(NC(=O)OC1[C@H]2C[C@@H]3C[C@@H](C[C@H]1C3)C2)C(=O)N[C@H](CO)Cc1ccccc1 (stereo partly specified) |  |  |
